Measured values taken from ChEMBL document CHEMBL3421570, “Combinatorial Libraries As a Tool for the Discovery of Novel, Broad-Spectrum Antibacterial Agents Targeting the ESKAPE Pathogens” (J Med Chem, 2015).
Activity calls are given as the source filed them. No cut-off for these calls is given here.

Test system: Enterococcus faecium
Test: Antimicrobial activity against Enterococcus faecium assessed as inhibition of microbial growth after 24 hrs
Format: functional
How it was run: (§1)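 Broth microdilution against multidrug-resistant clinical ESKAPE isolates. Overnight cultures (TSB for Gram-positives, LB for Gram-negatives) diluted 1:1000 in fresh medium, compound in DMF (≤2.0% DMF) added at decreasing concentrations, 37°C.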

MIC, inactive:
CC1CCC(CN2C(=N)NC[C@@H]2CCCCN2CCNC2=N)CC1 (stereo partly drawn)
CC[C@H](C)[C@H]1CN(CCCC[C@H]2CNC(=N)N2CC2CCC(C)CC2)C(=N)N1 (stereo partly drawn)
CCC(C)CN1C(=N)N(CCCC[C@H]2CNC(=N)N2CC2CCC(C)CC2)C[C@@H]1[C@@H](C)CC (stereo partly drawn)
CCCCCCCN1C(=N)NC[C@@H]1CCCCN1C[C@H]([C@@H](C)CC)N(CC(C)CC)C1=N (stereo partly drawn)
CC[C@H](C)[C@H]1CN(CCCC[C@H]2CNC(=N)N2CC2CCCCC2)C(=N)N1CCc1cccc(C)c1
CC[C@H](C)[C@H]1CN(CCCC[C@H]2CNC(=N)N2CC2CCCCC2)C(=N)N1
CCC(C)CN1C(=N)N(CCCC[C@H]2CNC(=N)N2CC2CCCCC2)C[C@@H]1[C@@H](C)CC (stereo partly drawn)
N=C1NCCN1CCCC[C@H]1CNC(=N)N1CC1CCCCC1
Cc1cccc(CCN2CCN(CCCC[C@H]3CNC(=N)N3CC3CCCCC3)C2=N)c1
CCCCCCCN1C(=N)NC[C@@H]1CCCCN1C[C@@H](CCC)NC1=N
CCC[C@@H]1CN(CCCC[C@H]2CNC(=N)N2CC2CCC(C)CC2)C(=N)N1CCc1cccc(C)c1 (stereo partly drawn)
CCCCCCCN1C(=N)NC[C@@H]1CCCCN1C[C@@H](CCC)N(CC(C)CC)C1=N (stereo partly drawn)
CCCCCCCN1C(=N)NC[C@@H]1CCCCN1C[C@H]([C@@H](C)CC)N(CCc2cccc(C)c2)C1=N

Test system: Staphylococcus aureus
Test: Antimicrobial activity against Staphylococcus aureus assessed as inhibition of microbial growth after 24 hrs
Format: functional
How it was run: as §1

MIC, inactive:
CC1CCC(CN2C(=N)NC[C@@H]2CCCCN2CCNC2=N)CC1 (stereo partly drawn)
CC[C@H](C)[C@H]1CN(CCCC[C@H]2CNC(=N)N2CC2CCC(C)CC2)C(=N)N1 (stereo partly drawn)
CCC(C)CN1C(=N)N(CCCC[C@H]2CNC(=N)N2CC2CCC(C)CC2)C[C@@H]1[C@@H](C)CC (stereo partly drawn)
CCCCCCCN1C(=N)NC[C@@H]1CCCCN1C[C@H]([C@@H](C)CC)N(CC(C)CC)C1=N (stereo partly drawn)
CC[C@H](C)[C@H]1CN(CCCC[C@H]2CNC(=N)N2CC2CCCCC2)C(=N)N1CCc1cccc(C)c1
CC[C@H](C)[C@H]1CN(CCCC[C@H]2CNC(=N)N2CC2CCCCC2)C(=N)N1
CCC(C)CN1C(=N)N(CCCC[C@H]2CNC(=N)N2CC2CCCCC2)C[C@@H]1[C@@H](C)CC (stereo partly drawn)
N=C1NCCN1CCCC[C@H]1CNC(=N)N1CC1CCCCC1
Cc1cccc(CCN2CCN(CCCC[C@H]3CNC(=N)N3CC3CCCCC3)C2=N)c1
CCCCCCCN1C(=N)NC[C@@H]1CCCCN1C[C@@H](CCC)NC1=N
CCC[C@@H]1CN(CCCC[C@H]2CNC(=N)N2CC2CCC(C)CC2)C(=N)N1CCc1cccc(C)c1 (stereo partly drawn)
CCCCCCCN1C(=N)NC[C@@H]1CCCCN1C[C@@H](CCC)N(CC(C)CC)C1=N (stereo partly drawn)
CCCCCCCN1C(=N)NC[C@@H]1CCCCN1C[C@H]([C@@H](C)CC)N(CCc2cccc(C)c2)C1=N

Test system: Klebsiella pneumoniae
Test: Antimicrobial activity against Klebsiella pneumoniae assessed as inhibition of microbial growth after 24 hrs
Format: functional
How it was run: as §1

MIC, inactive:
CC1CCC(CN2C(=N)NC[C@@H]2CCCCN2CCNC2=N)CC1 (stereo partly drawn)
CC[C@H](C)[C@H]1CN(CCCC[C@H]2CNC(=N)N2CC2CCC(C)CC2)C(=N)N1 (stereo partly drawn)
CCC(C)CN1C(=N)N(CCCC[C@H]2CNC(=N)N2CC2CCC(C)CC2)C[C@@H]1[C@@H](C)CC (stereo partly drawn)
CCCCCCCN1C(=N)NC[C@@H]1CCCCN1C[C@H]([C@@H](C)CC)N(CC(C)CC)C1=N (stereo partly drawn)
CC[C@H](C)[C@H]1CN(CCCC[C@H]2CNC(=N)N2CC2CCCCC2)C(=N)N1CCc1cccc(C)c1
CC[C@H](C)[C@H]1CN(CCCC[C@H]2CNC(=N)N2CC2CCCCC2)C(=N)N1
CCC(C)CN1C(=N)N(CCCC[C@H]2CNC(=N)N2CC2CCCCC2)C[C@@H]1[C@@H](C)CC (stereo partly drawn)
N=C1NCCN1CCCC[C@H]1CNC(=N)N1CC1CCCCC1
Cc1cccc(CCN2CCN(CCCC[C@H]3CNC(=N)N3CC3CCCCC3)C2=N)c1
CCCCCCCN1C(=N)NC[C@@H]1CCCCN1C[C@@H](CCC)NC1=N
CCC[C@@H]1CN(CCCC[C@H]2CNC(=N)N2CC2CCC(C)CC2)C(=N)N1CCc1cccc(C)c1 (stereo partly drawn)
CCCCCCCN1C(=N)NC[C@@H]1CCCCN1C[C@@H](CCC)N(CC(C)CC)C1=N (stereo partly drawn)
CCCCCCCN1C(=N)NC[C@@H]1CCCCN1C[C@H]([C@@H](C)CC)N(CCc2cccc(C)c2)C1=N

Test system: Acinetobacter baumannii
Test: Antimicrobial activity against Acinetobacter baumannii assessed as inhibition of microbial growth after 24 hrs
Format: functional
How it was run: as §1

MIC, inactive:
CC1CCC(CN2C(=N)NC[C@@H]2CCCCN2CCNC2=N)CC1 (stereo partly drawn)
CC[C@H](C)[C@H]1CN(CCCC[C@H]2CNC(=N)N2CC2CCC(C)CC2)C(=N)N1 (stereo partly drawn)
CCC(C)CN1C(=N)N(CCCC[C@H]2CNC(=N)N2CC2CCC(C)CC2)C[C@@H]1[C@@H](C)CC (stereo partly drawn)
CCCCCCCN1C(=N)NC[C@@H]1CCCCN1C[C@H]([C@@H](C)CC)N(CC(C)CC)C1=N (stereo partly drawn)
CC[C@H](C)[C@H]1CN(CCCC[C@H]2CNC(=N)N2CC2CCCCC2)C(=N)N1CCc1cccc(C)c1
CC[C@H](C)[C@H]1CN(CCCC[C@H]2CNC(=N)N2CC2CCCCC2)C(=N)N1
CCC(C)CN1C(=N)N(CCCC[C@H]2CNC(=N)N2CC2CCCCC2)C[C@@H]1[C@@H](C)CC (stereo partly drawn)
N=C1NCCN1CCCC[C@H]1CNC(=N)N1CC1CCCCC1
Cc1cccc(CCN2CCN(CCCC[C@H]3CNC(=N)N3CC3CCCCC3)C2=N)c1
CCCCCCCN1C(=N)NC[C@@H]1CCCCN1C[C@@H](CCC)NC1=N
CCC[C@@H]1CN(CCCC[C@H]2CNC(=N)N2CC2CCC(C)CC2)C(=N)N1CCc1cccc(C)c1 (stereo partly drawn)
CCCCCCCN1C(=N)NC[C@@H]1CCCCN1C[C@@H](CCC)N(CC(C)CC)C1=N (stereo partly drawn)
CCCCCCCN1C(=N)NC[C@@H]1CCCCN1C[C@H]([C@@H](C)CC)N(CCc2cccc(C)c2)C1=N

Test system: Pseudomonas aeruginosa
Test: Antimicrobial activity against Pseudomonas aeruginosa assessed as inhibition of microbial growth after 24 hrs
Format: functional
How it was run: as §1

MIC, inactive:
CC1CCC(CN2C(=N)NC[C@@H]2CCCCN2CCNC2=N)CC1 (stereo partly drawn)
CC[C@H](C)[C@H]1CN(CCCC[C@H]2CNC(=N)N2CC2CCC(C)CC2)C(=N)N1 (stereo partly drawn)
CCC(C)CN1C(=N)N(CCCC[C@H]2CNC(=N)N2CC2CCC(C)CC2)C[C@@H]1[C@@H](C)CC (stereo partly drawn)
CCCCCCCN1C(=N)NC[C@@H]1CCCCN1C[C@H]([C@@H](C)CC)N(CC(C)CC)C1=N (stereo partly drawn)
CC[C@H](C)[C@H]1CN(CCCC[C@H]2CNC(=N)N2CC2CCCCC2)C(=N)N1CCc1cccc(C)c1
CC[C@H](C)[C@H]1CN(CCCC[C@H]2CNC(=N)N2CC2CCCCC2)C(=N)N1
CCC(C)CN1C(=N)N(CCCC[C@H]2CNC(=N)N2CC2CCCCC2)C[C@@H]1[C@@H](C)CC (stereo partly drawn)
N=C1NCCN1CCCC[C@H]1CNC(=N)N1CC1CCCCC1
Cc1cccc(CCN2CCN(CCCC[C@H]3CNC(=N)N3CC3CCCCC3)C2=N)c1
CCCCCCCN1C(=N)NC[C@@H]1CCCCN1C[C@@H](CCC)NC1=N
CCC[C@@H]1CN(CCCC[C@H]2CNC(=N)N2CC2CCC(C)CC2)C(=N)N1CCc1cccc(C)c1 (stereo partly drawn)
CCCCCCCN1C(=N)NC[C@@H]1CCCCN1C[C@@H](CCC)N(CC(C)CC)C1=N (stereo partly drawn)
CCCCCCCN1C(=N)NC[C@@H]1CCCCN1C[C@H]([C@@H](C)CC)N(CCc2cccc(C)c2)C1=N

Test system: Enterobacter cloacae
Test: Antimicrobial activity against Enterobacter cloacae assessed as inhibition of microbial growth after 24 hrs
Format: functional
How it was run: as §1

MIC, inactive:
CC1CCC(CN2C(=N)NC[C@@H]2CCCCN2CCNC2=N)CC1 (stereo partly drawn)
CC[C@H](C)[C@H]1CN(CCCC[C@H]2CNC(=N)N2CC2CCC(C)CC2)C(=N)N1 (stereo partly drawn)
CCC(C)CN1C(=N)N(CCCC[C@H]2CNC(=N)N2CC2CCC(C)CC2)C[C@@H]1[C@@H](C)CC (stereo partly drawn)
CCCCCCCN1C(=N)NC[C@@H]1CCCCN1C[C@H]([C@@H](C)CC)N(CC(C)CC)C1=N (stereo partly drawn)
CC[C@H](C)[C@H]1CN(CCCC[C@H]2CNC(=N)N2CC2CCCCC2)C(=N)N1CCc1cccc(C)c1
CC[C@H](C)[C@H]1CN(CCCC[C@H]2CNC(=N)N2CC2CCCCC2)C(=N)N1
CCC(C)CN1C(=N)N(CCCC[C@H]2CNC(=N)N2CC2CCCCC2)C[C@@H]1[C@@H](C)CC (stereo partly drawn)
N=C1NCCN1CCCC[C@H]1CNC(=N)N1CC1CCCCC1
Cc1cccc(CCN2CCN(CCCC[C@H]3CNC(=N)N3CC3CCCCC3)C2=N)c1
CCCCCCCN1C(=N)NC[C@@H]1CCCCN1C[C@@H](CCC)NC1=N
CCC[C@@H]1CN(CCCC[C@H]2CNC(=N)N2CC2CCC(C)CC2)C(=N)N1CCc1cccc(C)c1 (stereo partly drawn)
CCCCCCCN1C(=N)NC[C@@H]1CCCCN1C[C@@H](CCC)N(CC(C)CC)C1=N (stereo partly drawn)
CCCCCCCN1C(=N)NC[C@@H]1CCCCN1C[C@H]([C@@H](C)CC)N(CCc2cccc(C)c2)C1=N
